Results as given in ChEMBL document CHEMBL1124349, “Novel benzodiazepine receptor partial agonists: oxadiazolylimidazobenzodiazepines” (J Med Chem, 1989).

Columns and labels:
[1] = target: GABA-A receptor; anion channel (Rattus norvegicus) (UniProt O09028+P15431+P18506+P18508+P19969+P20236+P23574+P23576+P28471+P28473+P30191+P62813+P63079+P63138+Q91ZM7+Q9ES14); experiment: Ratio of binding affinity to the GABA-A receptor in the presence and absence of GABA; assay type: protein-complex assay
Method in brief: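 [3H]-Ro 15-1788 displacement in washed rat cortical membranes (Krebs/HEPES pH 7.4, nipecotic acid 10^-4 M, 30 °C, 60 min) run with and without GABA at 0.3 mM. Nonspecific binding was defined by 3 μM clonazepam, and read-out was filtration with scintillation counting. The value is the ratio of the affinities obtained with GABA and without it.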

[2] = target: GABA-A receptor; anion channel; experiment: Inhibition of radiolabeled antagonist [3H]-Ro- 15-1788 binding to benzodiazepine receptor from rat cortical membranes; assay type: cell membranes, Membrane
Method in brief: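 Rat (Sprague–Dawley, 250-300 g) cortical membranes, water-washed and frozen at -20 °C ≥18 h, then washed repeatedly in Krebs/HEPES pH 7.4. Nonspecific binding with 3 μM clonazepam. Filtration, scintillation counting.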

| Structure (SMILES) | GABA shift [1] | IC50 [2] [nM] |
| --- | --- | --- |
| CC(C)c1noc(-c2ncn3c2CN=C(c2ccccc2Cl)c2cc(Cl)ccc2-3)n1 | 1.81 | 45 |
| Cc1noc(-c2ncn3c2CN(C)C(=O)c2ccccc2-3)n1 | 1.5 | 67 |
| CCCc1nc(-c2ncn3c2CN(C)C(=O)c2cc(F)ccc2-3)no1 | 1.96 | 27 |
| CCCc1noc(-c2ncn3c2CN(C)C(=O)c2c(Cl)cccc2-3)n1 | 1.53 | 6 |
| CC(C)c1noc(-c2ncn3c2CN=C(c2ccccc2)c2cc(Cl)ccc2-3)n1 | 1.06 | 120 |
| CC(C)c1nc(-c2ncn3c2CN=C(c2ccccc2)c2cc(Cl)ccc2-3)no1 | 2.89 | 53 |
| CCc1nc(-c2ncn3c2CN(C)C(=O)c2c(F)cccc2-3)no1 | 1.44 | 15 |
| CC(C)c1nc(-c2ncn3c2CN=C(c2ccccc2Cl)c2ccccc2-3)no1 | 1.64 | 14 |
| CC(C)c1noc(-c2ncn3c2CN=C(c2ccccc2)c2c(F)cccc2-3)n1 | 2.03 | 1.4 |
| CCc1noc(-c2ncn3c2CN=C(c2ccccc2Cl)c2cc(Cl)ccc2-3)n1 | 2.11 | 25 |
| CCCc1noc(-c2ncn3c2CN=C(c2ccccc2)c2cc(Cl)ccc2-3)n1 | 2.57 | 120 |
| CC(C)c1noc(-c2ncn3c2CN=C(c2ccccc2Cl)c2ccccc2-3)n1 | 1.83 | 31 |
| CCc1nc(-c2ncn3c2CN=C(c2ccccc2Cl)c2ccccc2-3)no1 | 1.48 | 13 |
| CCc1noc(-c2ncn3c2CN=C(c2ccccc2)c2cc(Cl)ccc2-3)n1 | 2 | 160 |
| Cc1noc(-c2ncn3c2CN(C)C(=O)c2cc(F)ccc2-3)n1 | 1.47 | 50 |
| CCc1noc(-c2ncn3c2CN(C)C(=O)c2ccccc2-3)n1 | 1.79 | 51 |
| Cc1nc(-c2ncn3c2CN=C(c2ccccc2)c2ccccc2-3)no1 | 1.56 | 7 |
| Cc1noc(-c2ncn3c2CN=C(c2ccccc2)c2c(Cl)cccc2-3)n1 | 1.67 | 3.4 |
| CC(C)c1noc(-c2ncn3c2CN(C)C(=O)c2ccccc2-3)n1 | 2.19 | 105 |
| CCCc1noc(-c2ncn3c2CN(C)C(=O)c2c(F)cccc2-3)n1 | 1.94 | 24 |
| CCc1nc(-c2ncn3c2CN(C)C(=O)c2c(Cl)cccc2-3)no1 | 1.12 | 6.4 |

| Structure (SMILES) | GABA shift [1] | IC50 [2] [nM] |
| --- | --- | --- |
| CCCc1noc(-c2ncn3c2CN=C(c2ccccc2)c2ccccc2-3)n1 | 1.8 | 43 |
| O=C(OCC1CC1)c1ncn2c1C1CCN1C(=O)c1c(Cl)cccc1-2 (configuration not stated) | 1.7 | 4.2 |
| Cc1nc(-c2ncn3c2CN(C)C(=O)c2c(Cl)cccc2-3)no1 | 1.18 | 3.4 |
| Cc1noc(-c2ncn3c2CN(C)C(=O)c2c(Cl)cccc2-3)n1 | 1.51 | 8.1 |
| CCc1nc(-c2ncn3c2CN=C(c2ccccc2)c2c(F)cccc2-3)no1 | 1.82 | 7.5 |
| Cc1noc(-c2ncn3c2CN=C(c2ccccc2Cl)c2cc(Cl)ccc2-3)n1 | 2.28 | 110 |
| CCCc1nc(-c2ncn3c2CN(C)C(=O)c2c(F)cccc2-3)no1 | 1.7 | 14 |
| CC(C)c1noc(-c2ncn3c2CN(C)C(=O)c2cc(F)ccc2-3)n1 | 1.86 | 100 |
| Cc1nc(-c2ncn3c2CN=C(c2ccccc2)c2c(F)cccc2-3)no1 | 1.68 | 2.4 |
| Cc1nc(-c2ncn3c2CN=C(c2ccccc2)c2cc(Cl)ccc2-3)no1 | 1.17 | 71 |
| Cc1nc(-c2ncn3c2CN(C)C(=O)c2ccccc2-3)no1 | 1.28 | 27 |
| Cc1noc(-c2ncn3c2CN=C(c2ccccc2)c2c(F)cccc2-3)n1 | 1.84 | 8.3 |
| CCCc1noc(-c2ncn3c2CN=C(c2ccccc2Cl)c2cc(Cl)ccc2-3)n1 | 2.92 | 34 |
| CCCc1noc(-c2ncn3c2CN=C(c2ccccc2)c2c(Cl)cccc2-3)n1 | 1.85 | 5.2 |
| CC(C)c1nc(-c2ncn3c2CN(C)C(=O)c2c(Cl)cccc2-3)no1 | 2.37 | 3.6 |
| Cc1noc(-c2ncn3c2CN=C(c2ccccc2Cl)c2ccccc2-3)n1 | 1.29 | 31 |
| CCCc1nc(-c2ncn3c2CN=C(c2ccccc2)c2c(Cl)cccc2-3)no1 | 1.7 | 3.9 |
| CCc1nc(-c2ncn3c2CN=C(c2ccccc2)c2c(Cl)cccc2-3)no1 | 1.65 | 2.8 |
| CCc1noc(-c2ncn3c2CN=C(c2ccccc2)c2c(F)cccc2-3)n1 | 2.31 | 9.8 |
| CCc1noc(-c2ncn3c2CN(C)C(=O)c2c(Cl)cccc2-3)n1 | 1.43 | 9.7 |
| CC(C)c1noc(-c2ncn3c2CN=C(c2ccccc2)c2ccccc2-3)n1 | 1.7 | 52 |

| Structure (SMILES) | GABA shift [1] | IC50 [2] [nM] |
| --- | --- | --- |
| CC(C)c1noc(-c2ncn3c2CN=C(c2ccccc2)c2c(Cl)cccc2-3)n1 | 1.91 | 7.2 |
| CCc1nc(-c2ncn3c2CN=C(c2ccccc2Cl)c2cc(Cl)ccc2-3)no1 | 1.86 | 9.4 |
| CCc1noc(-c2ncn3c2CN(C)C(=O)c2cc(Cl)ccc2-3)n1 | 0.91 | 600 |
| CCCc1noc(-c2ncn3c2CN(C)C(=O)c2ccccc2-3)n1 | 2.08 | 120 |
| CCCc1nc(-c2ncn3c2CN=C(c2ccccc2)c2c(F)cccc2-3)no1 | 2.06 | 5.3 |
| CC(C)c1noc(-c2ncn3c2CN(C)C(=O)c2c(Cl)cccc2-3)n1 | 1.86 | 14 |
| CCc1nc(-c2ncn3c2CN(C)C(=O)c2ccccc2-3)no1 | 1.8 | 22 |
| CC(C)c1nc(-c2ncn3c2CN(C)C(=O)c2c(F)cccc2-3)no1 | 1.97 | 19 |
| CCc1nc(-c2ncn3c2CN(C)C(=O)c2cc(F)ccc2-3)no1 | 1.84 | 27 |
| CCCc1nc(-c2ncn3c2CN(C)C(=O)c2c(Cl)cccc2-3)no1 | 1.41 | 3.8 |
| CCc1noc(-c2ncn3c2CN=C(c2ccccc2)c2ccccc2-3)n1 | 1.2 | 19 |
| CCCc1nc(-c2ncn3c2CN=C(c2ccccc2Cl)c2cc(Cl)ccc2-3)no1 | 1.81 | 8.2 |
| CCCc1nc(-c2ncn3c2CN=C(c2ccccc2Cl)c2ccccc2-3)no1 | 1.68 | 12 |
| CCCc1nc(-c2ncn3c2CN(C)C(=O)c2ccccc2-3)no1 | 2 | 34 |
| CC(C)c1nc(-c2ncn3c2CN=C(c2ccccc2)c2c(Cl)cccc2-3)no1 | 1.82 | 6.9 |
| Cc1nc(-c2ncn3c2CN=C(c2ccccc2Cl)c2ccccc2-3)no1 | 1.35 | 6.7 |
| Cc1nc(-c2ncn3c2CN(C)C(=O)c2c(F)cccc2-3)no1 | 1.65 | 11 |
| CC(C)c1nc(-c2ncn3c2CN=C(c2ccccc2)c2ccccc2-3)no1 | 2.57 | 18 |
| CC(C)c1nc(-c2ncn3c2CN=C(c2ccccc2Cl)c2cc(Cl)ccc2-3)no1 | 2.79 | 12 |
